# Tests used:
# Cytochrome P450 2C19 = Cytochrome P450 2C19 (Homo sapiens, UniProt P33261); experiment: Reversible inhibition of human CYP2C19 S-mephenytoin 4'-hydroxylase activity; assay type: ADME
# How it was run: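 Reversible IC50 with pooled HLM or recombinant CYP3A7 (with POR and b5), protein 0.010–0.10 mg/ml depending on isoform. Probe substrate at its experimentally derived KM. Metabolite formation measured by LC/MS/MS. IC50 determinations run in duplicate.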
# CYP2C8 = CYP2C8 (Homo sapiens, UniProt P10632); experiment: Time dependent inhibition of human CYP2C8 paclitaxel 6alpha-hydroxylase activity assessed as decrease in enzyme activity at 100 uM preincubated for 30 mins by IC25-shift assay; assay type: ADME; conditions: probe paclitaxel (6alpha-hydroxylation)
# Chain of CYP2C8 (P10632 whole entry): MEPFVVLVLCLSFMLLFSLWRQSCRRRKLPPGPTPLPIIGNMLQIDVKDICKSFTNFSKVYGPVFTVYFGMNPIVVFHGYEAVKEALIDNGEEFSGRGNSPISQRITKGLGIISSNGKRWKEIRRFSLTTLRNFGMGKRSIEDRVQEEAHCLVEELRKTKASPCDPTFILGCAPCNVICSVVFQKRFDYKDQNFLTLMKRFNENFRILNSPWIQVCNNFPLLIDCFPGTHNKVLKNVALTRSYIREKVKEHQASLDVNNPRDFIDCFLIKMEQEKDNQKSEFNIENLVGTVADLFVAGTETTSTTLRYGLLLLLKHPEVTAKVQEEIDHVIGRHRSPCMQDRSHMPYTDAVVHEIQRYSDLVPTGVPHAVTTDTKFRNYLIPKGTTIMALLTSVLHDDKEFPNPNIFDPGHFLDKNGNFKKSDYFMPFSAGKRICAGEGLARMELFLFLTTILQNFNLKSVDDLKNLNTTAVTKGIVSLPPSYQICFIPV
# How it was run: (§1)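 IC25-shift assay. Pooled HLMs or recombinant CYP3A4/3A5/3A7 were preincubated 30 min at 37°C with CYP3cide, with or without NADPH (1.3 mM) (N=2). Mixture diluted 10-fold into probe substrate (~KM) at 37°C. Metabolites analysed by LC/MS/MS. Readout: % decrease in activity vs control.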
# CYP3A5 = CYP3A5 (Homo sapiens, UniProt P20815); experiment: Time dependent inhibition of testosterone 6beta-hydroxylase activity of human recombinant CYP3A5 in presence of human P450 oxidoreductase and b5 assessed as decrease in enzyme activity at 2 uM preincubated for 30 mins by IC25-shift assay; assay type: ADME; conditions: recombinant CYP3A5 with human P450 oxidoreductase and b5, probe testosterone (6beta-hydroxylation); how it was run: as §1
# Chain of CYP3A5 (P20815 whole entry): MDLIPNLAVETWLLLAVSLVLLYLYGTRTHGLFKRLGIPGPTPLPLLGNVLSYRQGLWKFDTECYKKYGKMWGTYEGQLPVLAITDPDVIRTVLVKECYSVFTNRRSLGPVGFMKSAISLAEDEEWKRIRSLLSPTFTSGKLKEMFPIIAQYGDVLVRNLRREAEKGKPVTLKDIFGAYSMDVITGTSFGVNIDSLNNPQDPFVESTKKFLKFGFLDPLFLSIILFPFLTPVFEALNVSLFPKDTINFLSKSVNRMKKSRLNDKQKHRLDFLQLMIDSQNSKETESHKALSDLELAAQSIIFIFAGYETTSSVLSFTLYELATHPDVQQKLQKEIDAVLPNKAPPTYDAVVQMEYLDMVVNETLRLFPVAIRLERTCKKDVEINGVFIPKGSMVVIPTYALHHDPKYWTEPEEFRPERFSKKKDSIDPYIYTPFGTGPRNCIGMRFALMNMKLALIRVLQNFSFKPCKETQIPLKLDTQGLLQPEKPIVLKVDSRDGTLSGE
# CYP3A5*3/*3 [1] = experiment: Inhibition of CYP3A5*3/*3 in human liver microsomes assessed as midazolam 1'-hydroxylase activity at 0.56 uM after 10 mins; assay type: ADME; conditions: liver microsomes (CYP3A5*3/*3 genotype), probe midazolam (1'-hydroxylation)
# How it was run: (§2)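 Genotyped individual HLMs (0.1 mg/ml) preincubated at 37°C with CYP3cide (0–1.3 μM; 10 min in the two-donor study, 5 min in the 30-donor study), with or without 1.3 mM NADPH (N=3). Mixture diluted 20-fold into 23 μM midazolam for 6 min. 1'-OH-midazolam measured. Readout: % of vehicle/no-NADPH control activity.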
# Cytochrome P450 3A4 [2] = target: T1, Cytochrome P450 3A4 (Homo sapiens, UniProt P08684); experiment: Reversible inhibition of midazolam 1'-hydroxylase activity of human recombinant CYP3A4 harboring human P450 oxidoreductase and b5; assay type: ADME
# T1 sequence (P08684 whole entry): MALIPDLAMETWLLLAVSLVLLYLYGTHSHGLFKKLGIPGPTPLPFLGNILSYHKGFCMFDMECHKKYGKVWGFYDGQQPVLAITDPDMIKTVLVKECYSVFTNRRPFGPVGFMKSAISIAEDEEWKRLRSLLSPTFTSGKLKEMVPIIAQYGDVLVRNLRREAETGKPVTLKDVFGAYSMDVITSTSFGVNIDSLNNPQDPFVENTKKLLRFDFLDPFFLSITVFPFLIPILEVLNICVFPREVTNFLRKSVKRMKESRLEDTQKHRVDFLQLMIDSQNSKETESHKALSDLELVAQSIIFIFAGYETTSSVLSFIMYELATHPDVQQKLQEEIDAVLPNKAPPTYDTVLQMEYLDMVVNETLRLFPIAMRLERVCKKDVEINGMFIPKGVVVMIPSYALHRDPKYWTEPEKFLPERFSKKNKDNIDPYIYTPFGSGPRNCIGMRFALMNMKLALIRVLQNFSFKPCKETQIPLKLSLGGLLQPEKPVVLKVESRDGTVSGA
# How it was run: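 IC50 was measured with baculovirus-expressed CYP3A4 plus POR and cytochrome b5 (P450:reductase:b5 1:5:7), with substrate at its experimentally derived KM, in duplicate. Enzyme was 0.010 mg/ml for midazolam 1'-hydroxylation and 0.020 mg/ml for testosterone 6β-hydroxylation.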
# CYP3A5*1/*3 = experiment: Time dependent inhibition of CYP3A5*1/*3 in human liver microsomes assessed as midazolam 1'-hydroxylase activity at 0.56 uM after 10 mins by dilution method; assay type: ADME; conditions: human liver microsomes (CYP3A5*1/*3 genotype), probe midazolam (1'-hydroxylation)
# CYP2B6 = CYP2B6 (Homo sapiens, UniProt P20813); experiment: Time dependent inhibition of human CYP2B6 bupropion hydroxylase activity assessed as decrease in enzyme activity at 100 uM preincubated for 30 mins by IC25-shift assay; assay type: ADME; conditions: probe bupropion (hydroxylation); how it was run: as §1
# Chain of CYP2B6 (P20813 whole entry): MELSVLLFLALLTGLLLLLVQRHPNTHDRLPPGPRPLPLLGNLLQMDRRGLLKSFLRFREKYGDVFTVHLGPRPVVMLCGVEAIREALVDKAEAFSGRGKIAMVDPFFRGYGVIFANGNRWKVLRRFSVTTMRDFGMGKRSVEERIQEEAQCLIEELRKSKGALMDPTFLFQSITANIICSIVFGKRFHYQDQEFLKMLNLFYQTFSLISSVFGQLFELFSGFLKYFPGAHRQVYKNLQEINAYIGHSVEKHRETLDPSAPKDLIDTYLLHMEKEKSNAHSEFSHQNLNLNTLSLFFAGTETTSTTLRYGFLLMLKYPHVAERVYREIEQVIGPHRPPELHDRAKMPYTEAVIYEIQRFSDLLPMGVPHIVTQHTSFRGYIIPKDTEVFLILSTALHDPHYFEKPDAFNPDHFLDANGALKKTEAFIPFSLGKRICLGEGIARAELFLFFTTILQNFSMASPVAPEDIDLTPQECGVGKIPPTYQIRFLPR
# CYP3A = CYP3A (Homo sapiens, UniProt P08684+P20815+P24462+Q9HB55); experiment: Time dependent inhibition of human CYP3A midazolam 1'-hydroxylase activity assessed as decrease in enzyme activity at 1 uM preincubated for 30 mins by IC25-shift assay; assay type: ADME; conditions: probe midazolam (1'-hydroxylation); how it was run: as §1
# Cytochrome P450 3A5 [3] = target: T2, Cytochrome P450 3A5 (Homo sapiens, UniProt P20815); experiment: Drug metabolism assessed as human recombinant CYP3A5 in presence of human P450 oxidoreductase and b5-mediated (4-(1-methyl-4-((S)-3-(piperidin-1-yl)pyrrolidin-1-yl)-1H-pyrazolo[3,4-d]pyrimidin-3-yl)-5-p-tolyl-1H-pyrazol-1-yl)methanol formation at 10 uM by HPLC-MS analysis in presence of NADPH; assay type: ADME; conditions: recombinant enzyme
# How it was run: (§3)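 Recombinant CYP3A4 or CYP3A5 (50 pmol/ml final) added, without preincubation, to 10 µM CYP3cide with NADPH (final 1 mM) in 100 mM phosphate pH 7.4. Trapping incubations also held 200 µM KCN or 5 mM GSH (final). Incubated 1 h at 37°C, quenched with acetonitrile, dried, reconstituted. Metabolites analysed by LC/Orbitrap ESI-MS.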
# Target sequence in this assay (P20815 whole entry): as the sequence (P20815 whole entry) above
# CYP3A5*3/*3 [4] = experiment: Time dependent inhibition of CYP3A5*3/*3 in human liver microsomes assessed as midazolam 1'-hydroxylase activity at 0.56 uM after 10 mins by dilution method; assay type: ADME; conditions: human liver microsomes (CYP3A5*3/*3 genotype), probe midazolam (1'-hydroxylation); how it was run: as §2
# CYP3A5*1/*1 = experiment: Inhibition of CYP3A5*1/*1 in human liver microsomes assessed as midazolam 1'-hydroxylase activity at 0.56 uM after 10 mins; assay type: ADME; conditions: liver microsomes (CYP3A5*1/*1 genotype), probe midazolam (1'-hydroxylation); how it was run: as §2
# CYP3A4 [5] = target: T3, CYP3A4 (Homo sapiens, UniProt P08684); experiment: Irreversible inhibition of human recombinant CYP3A4 harboring human P450 oxidoreductase and b5 assessed as residual midazolam 1'-hydroxylase activity in presence of NADPH relative to control; assay type: ADME; conditions: recombinant CYP3A4 with human P450 oxidoreductase and b5, probe midazolam (1'-hydroxylation)
# T3 sequence (P08684 whole entry): as the sequence (P08684 whole entry) above
# CYP3A7 = CYP3A7 (Homo sapiens, UniProt P24462); experiment: Time dependent inhibition of midazolam 1'-hydroxylase activity of human recombinant CYP3A7 harboring human P450 oxidoreductase and b5 assessed as decrease in enzyme activity at 100 uM preincubated for 30 mins by IC25-shift assay; assay type: ADME; conditions: recombinant CYP3A7 with human P450 oxidoreductase and b5, probe midazolam (1'-hydroxylation); how it was run: as §1
# Chain of CYP3A7 (P24462 whole entry): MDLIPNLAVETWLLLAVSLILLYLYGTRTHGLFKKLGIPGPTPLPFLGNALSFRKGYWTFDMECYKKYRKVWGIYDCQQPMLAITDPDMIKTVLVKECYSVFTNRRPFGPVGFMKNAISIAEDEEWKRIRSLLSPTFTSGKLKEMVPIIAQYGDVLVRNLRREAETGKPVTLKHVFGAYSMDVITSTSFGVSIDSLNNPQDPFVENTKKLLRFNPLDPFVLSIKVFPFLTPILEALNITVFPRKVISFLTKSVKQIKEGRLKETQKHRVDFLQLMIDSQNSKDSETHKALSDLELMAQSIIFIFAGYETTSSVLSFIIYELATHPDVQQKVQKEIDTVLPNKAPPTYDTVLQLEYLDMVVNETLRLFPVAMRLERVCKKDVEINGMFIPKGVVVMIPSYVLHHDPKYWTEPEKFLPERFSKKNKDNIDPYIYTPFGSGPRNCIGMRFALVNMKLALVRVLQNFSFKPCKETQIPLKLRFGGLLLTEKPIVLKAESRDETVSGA
# Cytochrome P450 3A5 [6] = target: T2, Cytochrome P450 3A5; experiment: Drug metabolism assessed as human recombinant CYP3A5 in presence of human P450 oxidoreductase and b5-mediated 1-((3S)-1-(1-methyl-3-(1-methyl-5-p-tolyl-1H-pyrazol-4-yl)-1H-pyrazolo[3,4-d]pyrimidin-4-yl)pyrrolidin-3-yl)-2,3,4,5-tetrahydropyridinium formation at 10 uM by HPLC-MS analysis in presence of KCN and NADPH; assay type: ADME; conditions: recombinant enzyme; how it was run: as §3
# Target sequence in this assay (P20815 whole entry): as the sequence (P20815 whole entry) above
# Cytochrome P450 3A4 [7] = target: T1, Cytochrome P450 3A4; experiment: Inhibition of testosterone 6beta-hydroxylase activity of human recombinant CYP3A4 in presence of human P450 oxidoreductase and b5 assessed as decrease in enzyme activity preincubated for 30 mins by LC-MS/MS analysis; assay type: ADME
# CYP3A4 [8] = target: T3, CYP3A4; experiment: Time dependent inhibition of midazolam 1'-hydroxylase activity of human recombinant CYP3A4 harboring human P450 oxidoreductase and b5 assessed as decrease in enzyme activity at 0.050 uM preincubated for 30 mins by IC25-shift assay; assay type: ADME; conditions: recombinant CYP3A4 with human P450 oxidoreductase and b5, probe midazolam (1'-hydroxylation); how it was run: as §1
# CYP2C19 = CYP2C19 (Homo sapiens, UniProt P33261); experiment: Time dependent inhibition of human CYP2C19 S-mephenytoin 4'-hydroxylase activity assessed as decrease in enzyme activity at 100 uM preincubated for 30 mins by IC25-shift assay; assay type: ADME; conditions: probe S-mephenytoin (4'-hydroxylation); how it was run: as §1
# Chain of CYP2C19 (P33261 whole entry): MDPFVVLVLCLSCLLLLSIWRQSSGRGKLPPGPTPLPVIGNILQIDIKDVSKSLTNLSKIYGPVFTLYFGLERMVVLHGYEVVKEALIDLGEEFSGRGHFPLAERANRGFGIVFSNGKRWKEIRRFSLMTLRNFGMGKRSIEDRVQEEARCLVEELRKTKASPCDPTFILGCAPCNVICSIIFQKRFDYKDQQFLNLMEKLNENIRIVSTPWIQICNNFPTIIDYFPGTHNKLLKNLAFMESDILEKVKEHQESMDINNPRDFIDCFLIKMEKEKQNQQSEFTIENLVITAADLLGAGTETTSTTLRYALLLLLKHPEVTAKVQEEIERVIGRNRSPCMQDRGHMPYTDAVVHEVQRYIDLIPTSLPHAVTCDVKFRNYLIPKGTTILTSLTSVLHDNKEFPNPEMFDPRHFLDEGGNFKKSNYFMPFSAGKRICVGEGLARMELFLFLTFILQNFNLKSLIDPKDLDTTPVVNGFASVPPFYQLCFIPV
# Cytochrome P450 3A5 [9] = target: T2, Cytochrome P450 3A5; experiment: Drug metabolism assessed as human recombinant CYP3A5 in presence of human P450 oxidoreductase and b5-mediated 1-((3S)-1-(1-methyl-3-(1-methyl-5-p-tolyl-1H-pyrazol-4-yl)-1H-pyrazolo[3,4-d]pyrimidin-4-yl)pyrrolidin-3-yl)-2,3,4,5-tetrahydropyridinium formation at 10 uM by HPLC-MS analysis in presence of KCN and NADPH; conditions: recombinant enzyme
# Target sequence in this assay (P20815 whole entry, looked up): as the sequence (P20815 whole entry) above
# Chain of Cytochrome P450 2C19 (P33261 whole entry, canonical isoform): as the sequence (P33261 whole entry) above
smiles,measurement,setting,value
Cc1ccc(-c2c(-c3nn(C)c4ncnc(N5CC[C@H](N6CCCCC6)C5)c34)cnn2C)cc1,IC50,Cytochrome P450 2C19,77000 nM
same,"inhibition at 30 min, 100 µM",CYP2C8,13%
same,"inhibition at 30 min, 2 µM",CYP3A5,71%
same,"inhibition at 10 min, 0.56 µM",CYP3A5*3/*3 [1],> 85%
same,IC50,Cytochrome P450 3A4 [2],30 nM
same,"inhibition at 10 min, 0.56 µM",CYP3A5*1/*3,0.4%
same,"inhibition at 30 min, 100 µM",CYP2B6,2.4%
same,"inhibition at 30 min, 1 µM",CYP3A,47%
same,Drug metabolism,Cytochrome P450 3A5 [3],metabolite_detected
same,"inhibition at 10 min, 0.56 µM",CYP3A5*3/*3 [4],0.4%
same,"inhibition at 10 min, 0.56 µM",CYP3A5*1/*1,23%
same,activity,CYP3A4 [5],16%
same,"inhibition at 30 min, 100 µM",CYP3A7,15%
same,Drug metabolism,Cytochrome P450 3A5 [6],metabolite_detected
same,Ki,Cytochrome P450 3A4 [7],170 nM
same,"inhibition at 30 min, 0.05 µM",CYP3A4 [8],87%
same,"inhibition at 30 min, 100 µM",CYP2C19,0.79%
same,Drug metabolism,Cytochrome P450 3A5 [9],metabolite_detected

# Source: ChEMBL document CHEMBL3526089, “Selective mechanism-based inactivation of CYP3A4 by CYP3cide (PF-04981517) and its utility as an in vitro tool for delineating the relative roles of CYP3A4 versus CYP3A5 in the metabolism of drugs” (Drug Metab Dispos, 2012)
